bCat KO growth – beta-catenin-lacking colon tumor cell growth suppression. HCT116 beta-catenin knockout viability, CellTiter-Glo, 60 h; active compounds read low. viability, % at 10 µM. 140,000 compounds, 1.5% hits. AID 818;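 active means viability at or under a set limit, the compound median less 4 SD, cut at about 6% in these data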;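 further: 0% = Hyamine 1622 control at 20 µM and 100% = untreated cell control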
HCT116 PTEN-null – PTEN-deleted cell growth suppression; 140,000 compounds, 1.2% hits; HCT116 PTEN-null viability, CellTiter-Glo, 60 h; active compounds read low; AID 827; viability, % at 10 µM;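 active means viability at or below a set limit, 4 SD under the median of all tested compounds, cut at about 3.7% in these data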;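 further: PTEN knockout HCT116 line with beta catenin targeted HCT116 as companion control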
Fibroblast inh – blocks proliferation of human lung fibroblasts | LL 47 human lung fibroblast viability, ATP luminescence; active compounds read low | viability, % at 10 µM | 85,000 compounds, 1.1% hits | AID 719;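 active means viability at or below 50% in the single dose screen; inactive means viability above 50%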;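 further: compound exposure lasted 72 h before the ATP readout; 100% = median luminescence of untreated cell-only wells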
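Benchmarks: Cell-only wells, no compound | Test system: LL 47 human lung fibroblasts, passage 12 or lower | Input: 1,150 cells/well | Measured by: CellTiter-Glo luminescence measuring cellular ATP | Medium: IMEM, 15% FBS supplement | Schedule: Overnight attachment after seeding, then 72 h compound exposure at 37 °C | Doses: Compound addition at 0.1% DMSO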
HUVEC inhibit – inhibitors of human endothelial cell proliferation | 86,000 compounds, 1.1% hits | AID 648 | HUVEC proliferation, CellTiter-Glo luminescence, 72 h; active compounds read low | viability, % at 10 µM (by protocol);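 active means viability at or below 30%; inactive means viability above 30%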;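 further: 100% = median luminescence of DMSO-only cell control wells on each plate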
H69AR inhibit – blocks growth of human H69AR lung tumor cells. H69AR lung tumor viability, ATP luminescence, 72 h; active compounds read low. viability, % at 10 µM. 85,000 compounds, 6% hits;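 active means viability at or below 40%; inactive means viability above 40%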;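 further: multidrug resistant small cell line overexpressing MRP-1 efflux transporter; 100% = mean luminescence of untreated control wells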
An asterisk follows results filed as active. Shown is part of a subset that was picked to be rich in hits.

For C=CCNC(=O)C(=O)NCCOc1ccccc1Cl the results were bCat KO growth 35 and HCT116 PTEN-null 26.
For Cc1nc(NC2=NCN(Cc3cccnc3)CN2)nc2c(C)cccc12 the results were Fibroblast inh 52, HUVEC inhibit 70 and H69AR inhibit 37*.
Screening C[C@]12CC[C@@H]3c4ccc(O)cc4CC[C@H]3[C@@H]1CC[C@@H]2O returned bCat KO growth 68, HCT116 PTEN-null 70, Fibroblast inh 88, HUVEC inhibit 35 and H69AR inhibit 27*.
Cc1cc(C)n(-c2nc(Nc3ccccc3)nc(-n3nc(C)cc3C)n2)n1 was read as bCat KO growth 92, HCT116 PTEN-null 97, Fibroblast inh 99, HUVEC inhibit 90 and H69AR inhibit 97.
`COc1ccc(C2C(C(=O)OC3CCCCC3)=C(C)Nc3nnnn32)c(OC)c1OC` (stereo unspecified) gave bCat KO growth 66, HCT116 PTEN-null 69, Fibroblast inh 93, HUVEC inhibit 100 and H69AR inhibit 7.3*.
O=S(=O)(c1ccc(F)cc1)N(CCO)CC(O)Cn1c2ccccc2c2ccccc21 (stereo unspecified) was read as bCat KO growth 84, HCT116 PTEN-null 76, Fibroblast inh 99, HUVEC inhibit 55 and H69AR inhibit 13*.
For COc1ccc(OC)c(C2CC(=O)c3c([nH]c(C(=O)OC(C)C)c3C)C2)c1 (stereo unspecified) the results were bCat KO growth 14, HCT116 PTEN-null 15, Fibroblast inh 56, HUVEC inhibit 31 and H69AR inhibit 28*.
Cc1nc(NCc2ccc3c(c2)OCO3)c2nnn(Cc3ccccc3)c2n1 was read as bCat KO growth 20, HCT116 PTEN-null 14, Fibroblast inh 47*, HUVEC inhibit 50 and H69AR inhibit 53.
For N/C(=N/O)c1nc(N2CCCC2)nc(N(c2ccccc2)c2ccccc2)n1 the results were bCat KO growth 90, HCT116 PTEN-null 88, Fibroblast inh 85, HUVEC inhibit 87 and H69AR inhibit 53.
For Cc1ccc(S(=O)(=O)c2c(N)n(CCC(C)C)c3nc4ccccc4nc23)cc1 the results were bCat KO growth 8, HCT116 PTEN-null 2.6*, Fibroblast inh 95, HUVEC inhibit 65 and H69AR inhibit 92.
For Cc1ccc(-n2nnnc2SCC(=O)Nc2ncc(Cc3ccccc3Cl)s2)cc1 the results were bCat KO growth 59 and HCT116 PTEN-null 98.
Screening CCCC(=O)Nc1ccc(C(=O)NNC(=O)c2ccco2)cc1 returned bCat KO growth 91 and HCT116 PTEN-null 87.
Screening CCN(CCNC(=O)Nc1ccc(Cl)cc1)c1ccccc1 returned bCat KO growth 43, HCT116 PTEN-null 18, Fibroblast inh 96, HUVEC inhibit 102 and H69AR inhibit 7.2*.
Screening CC(C)Cn1c(N)c(C(=O)CSc2ncnc3sc4c(c23)CCCC4)c(=O)n(C)c1=O returned bCat KO growth 44 and HCT116 PTEN-null 14.
`Cn1cc(C(=O)NCCN2CCN(c3cccc(Cl)c3)CC2)c2c3ccccc3n(C)c2c1=O` gave bCat KO growth 15, HCT116 PTEN-null 54, Fibroblast inh 91, HUVEC inhibit 58 and H69AR inhibit 16*.
`Cc1ccc(-c2nnc(SCC(=O)N3CCOCC3)nc2-c2ccc(C)cc2)cc1` gave bCat KO growth 49, HCT116 PTEN-null 59, Fibroblast inh 98, HUVEC inhibit 98 and H69AR inhibit 19*.
`O=S(=O)(Nc1cc2nc3ccccc3nc2n1Cc1ccccc1)c1ccc(Cl)cc1` gave bCat KO growth 86 and HCT116 PTEN-null 76.
For Nc1c2c(nc3ccc(Br)cc13)N(Cc1ccccc1)CC2 the results were bCat KO growth 86 and HCT116 PTEN-null 86.
Screening Cc1ccc(NC(=O)C2C3/C=C\CCCCC32)cc1C (stereo unspecified) returned bCat KO growth 94 and HCT116 PTEN-null 89.
C=CCNC(=S)Nc1nc2c(cc1C(=O)OCC)CCCC2 was read as bCat KO growth 92 and HCT116 PTEN-null 91.
Screening O=C(COC(=O)Cn1cnc2ccccc2c1=O)Nc1cc(Cl)ccc1[N+](=O)[O-] returned bCat KO growth 94 and HCT116 PTEN-null 93.
For C=CCn1c(SCc2c(C)noc2C)nc2cc(C(=O)O)ccc2c1=O the results were bCat KO growth 27, HCT116 PTEN-null 31, Fibroblast inh 85, HUVEC inhibit 47 and H69AR inhibit 94.
`COc1cccc(-n2cnc(=O)c3cccnc32)c1` gave bCat KO growth 89 and HCT116 PTEN-null 106.
For O=C(OC(c1ccccc1)c1nccc2ccccc12)c1cc([N+](=O)[O-])cc([N+](=O)[O-])c1 (stereo unspecified) the results were bCat KO growth 89 and HCT116 PTEN-null 73.
CC(C)(C)C1CCc2c(sc(NC(=O)c3cc(C4CC4)on3)c2C#N)C1 (stereo unspecified) was read as bCat KO growth 96, HCT116 PTEN-null 98, Fibroblast inh 90, HUVEC inhibit 79 and H69AR inhibit 72.
Screening O=S1(=O)C=C(Sc2nc3cc(Cl)ccc3o2)c2ccccc21 returned bCat KO growth 1.6* and HCT116 PTEN-null 1.6*.
For COc1cc(N2C(=O)NC3CC2(C)Oc2ccc(Br)cc23)cc(OC)c1OC (stereo unspecified) the results were Fibroblast inh 105, HUVEC inhibit 98 and H69AR inhibit 92.
`Cc1ccc(-c2nc(N/N=C/c3cccnc3)c3ccccc3n2)cc1` gave bCat KO growth 73, HCT116 PTEN-null 79, Fibroblast inh 50, HUVEC inhibit 57 and H69AR inhibit 26*.
`Cc1cc2ccccc2n2c(SCC(=O)Nc3ccc(S(=O)(=O)N4CCC(C)CC4)cc3)nnc12` gave bCat KO growth 77 and HCT116 PTEN-null 74.
Screening COc1ccc2[nH]c(=O)c(CN(Cc3cccs3)S(=O)(=O)c3cccc4nsnc34)cc2c1 returned bCat KO growth 57, HCT116 PTEN-null 48, Fibroblast inh 83, HUVEC inhibit 74 and H69AR inhibit 3.0*.
Screening Cc1cc(C)c(S(=O)(=O)N(C2=NCCS2)S(=O)(=O)c2c(C)cc(C)cc2C)c(C)c1 returned bCat KO growth 96, HCT116 PTEN-null 98, Fibroblast inh 101, HUVEC inhibit 103 and H69AR inhibit 22*.
Screening Cc1ccccc1S(=O)(=O)NC1OC(=O)C(Cl)=C1Cl (stereo unspecified) returned bCat KO growth 101, HCT116 PTEN-null 107, Fibroblast inh 96, HUVEC inhibit 100 and H69AR inhibit 7.1*.
Screening COc1cc(N=c2ssnc2Cl)c(OC)cc1Cl returned bCat KO growth 101, HCT116 PTEN-null 104, Fibroblast inh 44*, HUVEC inhibit 85 and H69AR inhibit 1.1*.
CC(=O)[C@@]1(O)CC[C@H]2[C@@H]3C[C@H](C)C4=CC(=O)CC[C@]4(C)[C@H]3CC[C@@]21C was read as bCat KO growth 63, HCT116 PTEN-null 74, Fibroblast inh 87, HUVEC inhibit 94 and H69AR inhibit 6.9*.
Screening Oc1cccc(/C=N/Nc2cc(N3CCOCC3)nc(N3CCOCC3)n2)c1 returned bCat KO growth 51 and HCT116 PTEN-null 52.
For O=C(N/N=C/c1cccc([N+](=O)[O-])c1)c1ccc(COc2ccccc2-c2ccccc2)cc1 the results were bCat KO growth 79 and HCT116 PTEN-null 80.
Screening O=c1[nH]c2ccccc2n1CCC1CCCCC1 returned bCat KO growth 84, HCT116 PTEN-null 88, Fibroblast inh 94, HUVEC inhibit 112 and H69AR inhibit 97.

From PubChem
